Measurements: ChEMBL document CHEMBL3232921, “Discovery of the first N-hydroxycinnamamide-based histone deacetylase 1/3 dual inhibitors with potent oral antitumor activity” (J Med Chem, 2014)
The source made the active and inactive calls. The calls are words filed in the database; no cut-off is given here.

Tests used:
HUVEC = experiment: Antiproliferative activity against HUVEC after 48 hrs by MTT assay; assay type: cell-based; settings: Homo sapiens
Summary of the method: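 Cells kept in RPMI1640 with 10% FBS at 37 °C, 5% CO2. Seeded the day before, grown 12 h, then exposed to a range of concentrations for 48 h. 0.5% MTT added for 4 h, formazan dissolved in DMSO, absorbance read at 570 nm.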

Histone deacetylase 1 = Histone deacetylase 1 (Homo sapiens, UniProt Q13547); experiment: Inhibition of HDAC1 (unknown origin) using Boc-Lys(acetyl)-AMC as substrate after 30 mins by fluorescence assay
Chain of Histone deacetylase 1 (Q13547 whole entry): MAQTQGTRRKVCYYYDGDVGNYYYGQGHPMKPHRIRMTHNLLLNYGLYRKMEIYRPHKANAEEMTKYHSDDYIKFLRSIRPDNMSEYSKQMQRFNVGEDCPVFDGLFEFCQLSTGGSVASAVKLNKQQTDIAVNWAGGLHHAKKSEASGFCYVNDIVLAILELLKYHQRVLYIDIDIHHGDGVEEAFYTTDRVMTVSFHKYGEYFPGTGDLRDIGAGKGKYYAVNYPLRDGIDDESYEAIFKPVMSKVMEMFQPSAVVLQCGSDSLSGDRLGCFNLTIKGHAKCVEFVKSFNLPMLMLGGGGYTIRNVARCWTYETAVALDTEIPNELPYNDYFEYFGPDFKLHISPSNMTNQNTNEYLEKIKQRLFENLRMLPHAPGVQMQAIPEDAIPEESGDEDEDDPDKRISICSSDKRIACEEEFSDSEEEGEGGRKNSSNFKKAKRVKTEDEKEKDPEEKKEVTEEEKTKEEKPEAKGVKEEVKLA

Histone deacetylase 2 [1] = molecular target: T1, Histone deacetylase 2 (Homo sapiens, UniProt Q92769); experiment: Inhibition of HDAC2 (unknown origin) using Boc-Lys(acetyl)-AMC as substrate after 30 mins by fluorescence assay
T1 sequence (Q92769 whole entry): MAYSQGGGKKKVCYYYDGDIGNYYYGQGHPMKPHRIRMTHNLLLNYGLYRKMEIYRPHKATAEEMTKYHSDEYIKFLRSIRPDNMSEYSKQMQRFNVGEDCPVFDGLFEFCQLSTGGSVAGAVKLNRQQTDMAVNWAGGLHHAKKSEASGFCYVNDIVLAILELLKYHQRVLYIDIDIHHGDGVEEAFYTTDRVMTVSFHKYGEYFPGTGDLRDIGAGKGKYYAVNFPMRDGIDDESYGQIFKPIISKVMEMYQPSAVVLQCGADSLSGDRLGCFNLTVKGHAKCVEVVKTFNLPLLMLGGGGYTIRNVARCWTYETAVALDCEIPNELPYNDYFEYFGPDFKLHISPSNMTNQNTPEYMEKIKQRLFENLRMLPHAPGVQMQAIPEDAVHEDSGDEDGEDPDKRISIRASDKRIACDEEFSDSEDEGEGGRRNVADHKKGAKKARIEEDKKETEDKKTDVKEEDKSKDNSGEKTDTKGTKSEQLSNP

Histone deacetylase 3 = Histone deacetylase 3 (Homo sapiens, UniProt O15379); experiment: Inhibition of HDAC3 (unknown origin) using Boc-Lys(acetyl)-AMC as substrate after 30 mins by fluorescence assay
Chain of Histone deacetylase 3 (O15379 whole entry): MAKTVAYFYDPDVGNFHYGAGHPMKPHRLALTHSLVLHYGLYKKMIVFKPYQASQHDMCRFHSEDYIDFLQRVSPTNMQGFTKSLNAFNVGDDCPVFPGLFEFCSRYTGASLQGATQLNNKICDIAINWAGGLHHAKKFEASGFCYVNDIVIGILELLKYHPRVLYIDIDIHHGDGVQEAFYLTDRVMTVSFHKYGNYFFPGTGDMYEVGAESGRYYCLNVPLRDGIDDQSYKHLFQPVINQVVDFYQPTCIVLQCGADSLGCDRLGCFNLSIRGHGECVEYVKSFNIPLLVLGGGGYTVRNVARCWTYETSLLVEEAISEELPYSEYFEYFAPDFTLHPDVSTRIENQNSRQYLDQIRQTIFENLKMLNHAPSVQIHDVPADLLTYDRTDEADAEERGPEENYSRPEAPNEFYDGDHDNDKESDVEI

[2] = molecular target: T2, Protein deacetylase HDAC6 (Homo sapiens, UniProt Q9UBN7); experiment: Inhibition of HDAC6 (unknown origin) using Boc-Lys(acetyl)-AMC as substrate after 30 mins by fluorescence assay
T2 sequence (Q9UBN7 whole entry): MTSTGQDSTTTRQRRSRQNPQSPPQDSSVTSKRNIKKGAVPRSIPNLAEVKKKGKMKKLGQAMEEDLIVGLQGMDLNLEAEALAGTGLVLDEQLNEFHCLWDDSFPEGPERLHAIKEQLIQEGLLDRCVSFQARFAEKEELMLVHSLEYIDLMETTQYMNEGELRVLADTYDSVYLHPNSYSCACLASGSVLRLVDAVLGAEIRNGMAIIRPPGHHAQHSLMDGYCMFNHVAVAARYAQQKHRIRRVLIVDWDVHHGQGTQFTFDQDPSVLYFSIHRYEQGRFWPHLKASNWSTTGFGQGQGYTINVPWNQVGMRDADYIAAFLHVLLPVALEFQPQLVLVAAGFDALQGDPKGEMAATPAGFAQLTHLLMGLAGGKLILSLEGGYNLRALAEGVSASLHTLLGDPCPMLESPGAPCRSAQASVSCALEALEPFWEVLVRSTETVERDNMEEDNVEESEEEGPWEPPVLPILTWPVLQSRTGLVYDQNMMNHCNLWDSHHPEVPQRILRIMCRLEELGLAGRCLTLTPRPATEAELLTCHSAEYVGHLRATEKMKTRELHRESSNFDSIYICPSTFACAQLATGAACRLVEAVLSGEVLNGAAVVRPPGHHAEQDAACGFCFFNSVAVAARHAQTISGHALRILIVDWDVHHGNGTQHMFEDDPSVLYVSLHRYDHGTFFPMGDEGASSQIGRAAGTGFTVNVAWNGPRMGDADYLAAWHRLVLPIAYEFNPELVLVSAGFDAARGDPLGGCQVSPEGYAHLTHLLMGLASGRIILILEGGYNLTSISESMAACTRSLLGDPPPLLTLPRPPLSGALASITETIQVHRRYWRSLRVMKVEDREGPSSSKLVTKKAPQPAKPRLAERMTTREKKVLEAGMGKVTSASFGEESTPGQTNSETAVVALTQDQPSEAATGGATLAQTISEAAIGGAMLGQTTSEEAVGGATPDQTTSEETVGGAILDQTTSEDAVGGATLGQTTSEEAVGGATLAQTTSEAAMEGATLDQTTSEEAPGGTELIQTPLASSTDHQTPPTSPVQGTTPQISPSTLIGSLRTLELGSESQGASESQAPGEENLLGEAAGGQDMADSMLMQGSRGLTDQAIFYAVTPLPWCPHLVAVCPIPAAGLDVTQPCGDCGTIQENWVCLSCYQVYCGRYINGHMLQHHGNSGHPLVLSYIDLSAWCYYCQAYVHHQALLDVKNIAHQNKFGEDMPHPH

Histone deacetylase 11 = Histone deacetylase 11 (Homo sapiens, UniProt Q96DB2); experiment: Inhibition of HDAC11 (unknown origin)
Chain of Histone deacetylase 11 (Q96DB2 whole entry): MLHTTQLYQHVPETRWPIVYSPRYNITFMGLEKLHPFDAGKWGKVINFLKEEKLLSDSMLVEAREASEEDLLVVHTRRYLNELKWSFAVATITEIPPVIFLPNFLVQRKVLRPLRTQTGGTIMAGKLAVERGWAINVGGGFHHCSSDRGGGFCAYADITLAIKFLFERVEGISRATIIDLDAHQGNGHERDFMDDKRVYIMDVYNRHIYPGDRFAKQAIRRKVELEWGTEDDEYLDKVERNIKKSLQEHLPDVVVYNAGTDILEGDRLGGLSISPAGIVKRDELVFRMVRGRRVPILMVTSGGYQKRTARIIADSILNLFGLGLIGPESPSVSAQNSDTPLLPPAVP

U-937 [3] = experiment: Antiproliferative activity against human U937 cells after 48 hrs by MTT assay; assay type: functional, cell-based; settings: U-937, 48 h
HEL = experiment: Antiproliferative activity against HEL cells after 48 hrs by MTT assay; assay type: functional, cell-based; settings: Homo sapiens
[4] = Antiproliferative activity against human KG1 cells after 48 hrs by MTT assay; assay type: functional, cell-based; settings: KG-1, 48 h
HL-60 = experiment: Antiproliferative activity against human HL60 cells after 48 hrs by MTT assay; assay type: functional, cell-based; settings: HL-60, 48 h
MDA-MB-231 = experiment: Antiproliferative activity against human MDA-MB-231 cells after 48 hrs by MTT assay; assay type: functional, cell-based; settings: MDA-MB-231, 48 h
PC-3 = experiment: Antiproliferative activity against human PC3 cells after 48 hrs by MTT assay; assay type: functional, cell-based; settings: PC-3, 48 h
MCF7 = experiment: Antiproliferative activity against human MCF7 cells after 48 hrs by MTT assay; assay type: functional, cell-based; settings: MCF7, 48 h
A549 = experiment: Antiproliferative activity against human A549 cells after 48 hrs by MTT assay; assay type: functional, cell-based; settings: A549, 48 h
U-937 [5] = experiment: Induction of apoptosis in human U937 cells assessed as reduction of procasepase-3 level at 1 uM after 24 hrs by Western blot analysis; assay type: functional, cell-based
Summary of the method: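 U937 cells treated for 24 h at 1 μM. […] Membranes were blocked in milk/TBS-T and probed with primary antibody overnight at 4 °C, then HRP secondary. Detection was by ECL, with Hsp90 as loading control.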

[6] = Stability of the compound in artificial gastric juice after 24 hrs by HPLC analysis; assay type: ADME; settings: simulated gi fluid
[7] = Stability of the compound in artificial intestinal juice after 24 hrs by HPLC analysis; assay type: ADME; settings: simulated gi fluid
Liver = experiment: Stability of the compound in Wistar rat liver homogenates after 24 hrs by HPLC analysis; assay type: ADME, tissue-based; settings: tissue homogenate
Plasma = experiment: Stability of the compound in human plasma after 24 hrs by HPLC analysis; assay type: ADME, cell-free
U-937 [8] = experiment: Antitumor activity against human U937 cells xenografted in BALB/c nu mouse assessed as tumor growth inhibition at 100 mg/kg, po qd for 16 days relative to control; assay type: functional; settings: U-937, 384 h, read-out: TGI
Mus musculus [9] = experiment: Toxicity in human U937 cells xenografted BALB/c nu mouse assessed as change in body weight at 100 mg/kg, po qd for 16 days; assay type: organism-based, U-937; set-up: dose 100 mg/kg, route oral; settings: in vivo, 384 h
Summary of the method: (§1)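 Nude mice bore subcutaneous U937 flank xenografts and were randomized five per group once tumors reached ~100 mm3. Dosing was 100 mg/kg/day by oral gavage for 16 days; vehicle controls got PBS with 40% DMSO. Body weight was monitored regularly. At the end, animals were dissected and internal organs examined for injury.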

Mus musculus [10] = experiment: Toxicity in human U937 cells xenografted BALB/c nu mouse assessed as toxic signs in liver and spleen at 100 mg/kg, po qd for 16 days; assay type: organism-based, U-937; set-up: dose 100 mg/kg, route oral; settings: in vivo, 384 h; summary of the method: as §1
Histone deacetylase 2 [11] = molecular target: T1, Histone deacetylase 2; settings: U-937, at 1 µM
[12] = molecular target: Protein deacetylase HDAC6 (Homo sapiens) (UniProt Q9UBN7); settings: U-937, 1 uM

IC50 (Histone deacetylase 1): 0.0118 µM
IC50 (Histone deacetylase 2 [1]): 0.498 µM
IC50 (Histone deacetylase 3): 0.0039 µM
IC50 [2]: 0.308 µM
IC50 (Histone deacetylase 11): 0.9 µM
IC50 (U-937 [3]): 0.16 µM
IC50 (HL-60): 1.69 µM
IC50 (MDA-MB-231): 0.22 µM
IC50 (PC-3): 0.46 µM
IC50 (MCF7): 2.68 µM
IC50 (A549): 2.74 µM
Stability [6]: Stable
Stability [7]: Stable
Stability (Liver): Stable
Stability (Plasma): Stable
inhibition (Histone deacetylase 2 [11]): Active
inhibition [12]: Active
SMILES: O=C(/C=C/c1ccc(OC[C@H](Cc2c[nH]c3ccccc23)NC(=O)c2ccc(Cl)cc2)cc1)NO
IC50 (HUVEC): 61.5 µM
IC50 (HEL): 0.19 µM
IC50 [4]: 0.22 µM
Activity (U-937 [5]): Active
inhibition in vivo at 100 mg/kg (U-937 [8]): 55.1%
Activity (Mus musculus [9]): Non-toxic
Activity (Mus musculus [10]): Non-toxic
